Reference: ChEMBL document CHEMBL5247673, “Discovery of Small Molecules Targeting the Frameshifting Element RNA in SARS-CoV-2 Viral Genome” (ACS Med Chem Lett, 2023)
Calls of active or inactive are those of the source. No cut-off for these calls is given here.

What was measured:
[1] = test system: Severe acute respiratory syndrome coronavirus 2; experiment: Binding affinity to 5'-CY5-labelled SARS-CoV-2 frameshift element RNA by SPR analysis
Procedure, shortened: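 Single-concentration SPR at 100 μM compound over immobilized FSE RNA, with the lead compound as positive control.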

[2] = test system: Severe acute respiratory syndrome coronavirus 2; experiment: Binding affinity to 5'-CY5-labelled SARS-CoV-2 frameshift element RNA by MST analysis
Procedure, shortened: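 Single-concentration MST screen against 5′-Cy5-labelled FSE RNA at 100 μM compound. A hit required an MST shift greater than 3SD of the DMSO signal, with the lead compound as positive control.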

[3] = test system: Severe acute respiratory syndrome coronavirus 2; experiment: Binding affinity to SARS-CoV-2 frameshift element RNA assessed as thermal stability by measuring change in melting temperature of RNA by circular dichroism analysis
Procedure, shortened: (§1)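 FSE RNA thermal melt with compound at 150 or 500 μM. Tm was taken from first-derivative melting curves and reported as ΔTm.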

[4] = test system: Reticulocyte; experiment: Binding affinity to wild-type SARS-CoV-2 frameshift element RNA pseudoknot sequence transfected with Renilla/Firefly luciferase in rabbit reticulocyte lysate assessed as translation by measuring ratio of renilla luminescence by dual-luciferase reporter assay; format: subcellular; details: Severe acute respiratory syndrome coronavirus 2
Procedure, shortened: (§2)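 In vitro frameshifting reporter with the SARS-CoV-2 or RSV pseudoknot placed between Renilla (0 frame) and firefly (−1 frame) luciferases. Frameshifting was the luminescence ratio. Frameshifting and translation were normalized to WT plus DMSO. Controls were a 5′ stop codon, a 3′ stop codon and a same-frame construct. Data are mean ± SD, n = 3.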

[5] = test system: Reticulocyte; experiment: Binding affinity to wild-type SARS-CoV-2 frameshift element RNA pseudoknot sequence transfected with Renilla/Firefly luciferase in rabbit reticulocyte lysate assessed as frameshifting by measuring ratio of renilla/firefly luminescence by dual-luciferase reporter assay; format: subcellular; details: Severe acute respiratory syndrome coronavirus 2; procedure, shortened: as §2
[6] = test system: Reticulocyte; experiment: Binding affinity to wild-type Rous sarcoma virus frameshift element RNA pseudoknot sequence transfected with Renilla/Firefly luciferase in rabbit reticulocyte lysate assessed as translation by measuring ratio of renilla luminescence by dual-luciferase reporter assay; format: subcellular; procedure, shortened: as §2
[7] = test system: Reticulocyte; experiment: Binding affinity to wild-type Rous sarcoma virus frameshift element RNA pseudoknot sequence transfected with Renilla/Firefly luciferase in rabbit reticulocyte lysate assessed as frameshifting by measuring ratio of renilla/firefly luminescence by dual-luciferase reporter assay; format: subcellular; procedure, shortened: as §2
[8] = test system: Reticulocyte; experiment: Binding affinity to wild-type Rous sarcoma virus frameshift element RNA pseudoknot sequence transfected with Renilla/Firefly luciferase in rabbit reticulocyte lysate assessed as reduction in frameshifting by dual-luciferase reporter assay relative to control; format: subcellular; parameters: scale not given: the % may be the effect or the level left; procedure, shortened: as §2
[9] = test system: MCF7; experiment: Cytotoxicity against human MCF7 cells assessed as reduction in cell viability upto 100 uM measured after 48 hrs by Cell-titer Glo luminescent assay; format: toxicity, cell-based; details: mcf7, 48 h
Procedure, shortened: (§3)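 MCF-7 cell viability after 48 h compound exposure.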

[10] = test system: Reticulocyte; experiment: Binding affinity to wild-type SARS-CoV-2 frameshift element RNA pseudoknot sequence transfected with Renilla/Firefly luciferase in rabbit reticulocyte lysate assessed as reduction in frameshifting by dual-luciferase reporter assay relative to control; format: subcellular; parameters: scale not given: the % may be the effect or the level left; details: Severe acute respiratory syndrome coronavirus 2; procedure, shortened: as §2
[11] = test system: Reticulocyte; experiment: Binding affinity to wild-type Rous sarcoma virus frameshift element RNA pseudoknot sequence transfected with Renilla/Firefly luciferase in rabbit reticulocyte lysate assessed as inhibition of translation by dual-luciferase reporter assay relative to control; format: subcellular; details: concentration not given here; procedure, shortened: as §2
[12] = test system: MCF7; experiment: Inhibition of programmed -1 ribosomal frameshifting in human MCF7 cells harboring pCherryGFP-Inframe-noFSE plasmid assessed as inhibition of GFP expression incubated for 30 mins by fluorescence microscopic analysis; format: functional, cell-based
Procedure, shortened: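 MCF-7 cells were treated with compound at various concentrations and transfected with an mCherry–FSE–GFP reporter: WT, a stop-codon negative control, or an in-frame no-FSE plasmid. GFP expression was the read-out, compared with a DMSO (0 μM) control. Data are mean ± SD of three independent experiments.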

[13] = test system: Severe acute respiratory syndrome coronavirus 2; experiment: Binding affinity to SARS-CoV-2 frameshift element RNA assessed as thermal stability by measuring change in melting temperature of RNA at 150 uM by circular dichroism analysis; procedure, shortened: as §1
[14] = Binding affinity to 5'-CY5-labelled SARS-CoV-2 frameshift element RNA assessed as dissociation constant by MST analysis; parameters: species or system Severe acute respiratory syndrome coronavirus 2
Procedure, shortened: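 MST titration of the compound (4.9–500 μM) into 5′-Cy5-labelled FSE RNA. KD was fitted from T-jump values.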

[15] = test system: Severe acute respiratory syndrome coronavirus 2; experiment: Binding affinity to SARS-CoV-2 frameshift element RNA assessed as thermal stability by measuring change in melting temperature of RNA at 500 uM by circular dichroism analysis; procedure, shortened: as §1
[16] = Binding affinity to 5'-biotin-labelled SARS-CoV-2 frameshift element RNA assessed as dissociation constant by SPR analysis; parameters: species or system Severe acute respiratory syndrome coronavirus 2
Procedure, shortened: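 5′-Biotin FSE RNA was captured on a streptavidin-coated SPR surface. Compound was injected at 15.6–1000 μM, and KD came from steady-state fitting to a 1:1 Langmuir model. Stoichiometry was estimated from Rmax and the molecular ratio.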

[17] = test system: Severe acute respiratory syndrome coronavirus 2; experiment: Binding affinity to SARS-CoV-2 frameshift element RNA at 150 uM by water ligand observed gradient spectroscopic analysis
Procedure, shortened: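 WaterLOGSY NMR of 150 μM compound, alone and with 5 μM unlabelled FSE RNA. N-methyl-L-valine served as internal non-binding control, and a phase inversion of ligand peaks was read as binding.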

[18] = Cytotoxicity against human MCF7 cells assessed as cell viability at 50 uM measured after 48 hrs by Cell-titer Glo luminescent assay relative to control; format: toxicity, cell-based; details: read-out: Activity; procedure, shortened: as §3
[19] = test system: Severe acute respiratory syndrome coronavirus 2; experiment: Binding affinity to 5'-Cy5-labelled SARS-CoV-2 frameshift element RNA at 10 uM by microarray-based fluorescence analysis
[20] = test system: Severe acute respiratory syndrome coronavirus 2; experiment: Binding affinity to 5'-CY5-labelled SARS-CoV-2 frameshift element RNA at 50 uM by MST analysis

Row | SMILES | Activity [1] | Activity [2] | further results
1 | COc1ccc(-c2nc(NCCN3CCOCC3)c3cc(C(F)(F)F)ccc3n2)cc1 | inactive | Active | 
2 | CCOC(=O)c1ccccc1NC(=O)N1CCCN(Cc2csc(C)n2)CC1 |  | Active | ΔTm [3]: 2.2 °C; Ratio [4]: 1.01; Ratio [5]: 1.02; Ratio [6]: 0.96; Ratio [7]: 1.13
3 | COc1ccc(-c2nc(NCCN3CCN(C)CC3)c3ccccc3n2)cc1 | Active | Active | 
4 | COc1ccc(-c2nc(NCCN3CCOCC3)c3ccc(C(F)(F)F)cc3n2)cc1 | inactive | Active | 
5 | COc1ccccc1-c1nc(NCCN2CCOCC2)c2ccccc2n1 | Active | inactive | 
6 | COc1ccc(-c2nc(NCCN3CCOCC3)c3cc([N+](=O)[O-])ccc3n2)cc1 | inactive | inactive | 
7 | COc1ccc(-c2nc(NCCN3CCOCC3)c3ccc([N+](=O)[O-])cc3n2)cc1 | inactive | inactive | 
8 | COc1ccc(-c2nc(NCCN3CCOCC3)c3c(OC)cccc3n2)cc1 | Active | inactive | 
9 | CCN(CCN1CCOCC1)c1nc(-c2ccc(OC)cc2)nc2ccccc12 | Active | inactive | 
10 | COc1ccc(-c2nc(NCCN3CCOCC3)c3cc(-c4ccc(N5CCOCC5)c(C)c4)ccc3n2)cc1 | Active | inactive | 
11 | COc1ccc(-c2nc(NCCN3CCOCC3)c3cc(-c4ccc(S(N)(=O)=O)cc4)ccc3n2)cc1 | Active | inactive | 
12 | COc1ccc(-c2nc(NCCN3CCOCC3)c3cc(OC)c(OC)cc3n2)cc1 | Active | Active | 
13 | CCNCC1CCN(c2c(F)cc3c(=O)c(C(=O)O)cn(CC)c3c2F)C1 (stereo not drawn) [MERAFLOXACIN] |  | Active | Activity [8]: 41%; Activity [9]: Non-Toxic; ΔTm [3]: -3.7 °C; Ratio [4]: 0.9; Ratio [5]: 0.21; Ratio [6]: 0.7; Ratio [7]: 0.59; Activity [10]: 79%; inhibition [11]: 30%
14 | COc1ccc(-c2nc(NCCN3CCOCC3)c3cccc(OC)c3n2)cc1 | Active | inactive | 
15 | COc1ccc(-c2nc(NCCS(=O)(=O)N3CCOCC3)c3ccccc3n2)cc1 | Active | inactive | 
16 | O=[N+]([O-])c1ccc(-c2nc(NCCN3CCOCC3)c3ccccc3n2)cc1 | inactive | inactive | 
17 | COc1ccc(-c2nc(NCCN3CCOCC3)c3ccccc3n2)cc1 | Active | Active | inhibition [12]: inactive; ΔTm [13]: -2.5 °C; Kd [14]: 139 µM; ΔTm [15]: -4.5 °C; Ratio [4]: 1.35; Kd [16]: 147 µM; Activity [17]: Active; viability at 48 h, 50 µM [18]: 91.6%; Ratio [5]: 0.99; Ratio [6]: 0.77; Ratio [7]: 1.21; Activity [19]: Active
18 | CCOC(=O)c1cccc(Nc2nc(-c3cccnc3)nc3ccccc23)c1 |  |  | Activity [17]: inactive; Activity [20]: inactive
19 | COc1ccc(-c2nc(NCCN3CCOCC3)c3ccc(-c4cn[nH]c4)cc3n2)cc1 | Active | Active | 
20 | COc1ccc(-c2nc(NCCN3CCOCC3)c3ccc(-c4ccc(S(N)(=O)=O)cc4)cc3n2)cc1 | inactive | inactive | 
21 | FC(F)(F)c1ccc(-c2nc(NCCN3CCOCC3)c3ccccc3n2)cc1 | Active | inactive | 
22 | COc1cccc(-c2nc(NCCN3CCOCC3)c3ccccc3n2)c1 | inactive | inactive | 
23 | CC#CCOc1ccc(-c2nc(NCCN3CCOCC3)c3ccccc3n2)cc1 | inactive | inactive | 
24 | COc1ccc(-c2nc(NCCN3CCOCC3)c3cc(-c4cn[nH]c4)ccc3n2)cc1 | Active | inactive | 
25 | COc1ccc(-c2nc(NCCN3CCOCC3)c3ccc(OC)cc3n2)cc1 | Active | Active | 
26 | COc1ccc(F)cc1COc1ccc(-c2nc(NCCN3CCOCC3)c3ccccc3n2)cc1 | inactive | inactive | 
27 | COc1ccc(-c2nc(NCCN3CCOCC3)c3cc(OC)ccc3n2)cc1 | Active | Active | Ratio [4]: 0.98; Kd [16]: 60 µM; viability at 48 h, 50 µM [18]: 95.6%; Ratio [5]: 0.98; Ratio [6]: 0.82; Ratio [7]: 1.13
28 | COc1ccc(-c2nc(NCCCN3CCC(N4CCCCC4)CC3)c3ccccc3n2)cc1 |  |  | Activity [17]: inactive; Activity [20]: inactive
29 | COc1ccc(-c2nc(N3CC(N4CCOCC4)C3)c3ccccc3n2)cc1 | Active | inactive | 
